From PMC10600558 (Molecular Imaging and Radionuclide Therapy, 2023)

Tests used:
[1] = system: neuroendocrine tumors (NETs); details: NETTER-1 trial; cited from earlier work
[2] = In vivo stability in patients' blood and urine samples; details: RP-HPLC
In short: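 Samples came from the first 3 patients: blood at 0-10 min and urine up to 3 h post-injection. Blood was precipitated with acetonitrile (1:1) and centrifuged for 5 min at 14,680 rpm, and the supernatant was diluted 1:1 with water. Urine was diluted with water, filtered and analysed immediately. Both went to RP-HPLC, and fractions were gamma-counted (440 keV, [213Bi]) at least 20 h later and plotted by tube number.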

NET = details: recent study of the same group; cited from earlier work
[3] = [^68Ga]Ga-DOTATATE uptake of parotid glands; format: in vivo, patients; details: [^68Ga]Ga-DOTATATE PET/CT
In short: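 Parotid SUVmax was read on [68Ga]Ga-DOTATATE PET/CT at baseline and after cycles of treatment. Pre/post values were compared by Wilcoxon rank sum test and reported as mean ± standard deviation, with p<0.05 taken as significant.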

[4] = system: metastatic neuroendocrine tumors (NETs); test: Response evaluation by [^68Ga]Ga-DOTATATE PET/CT and RECIST 1.1; format: in vivo, patients; details: [^68Ga]Ga-DOTATATE PET/CT three months after treatment, n=9 evaluated
In short: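 Treatment was 100-120 kBq/kg given intravenously over 5 min. Response was read on [68Ga]Ga-DOTATATE PET/contrast-enhanced CT within 4 weeks before and 12-16 weeks after treatment, repeated 12-18 weeks after each cycle until progression or death, and scored by RECIST 1.1 on the ceCT. PFS ran from the first administration and was estimated by Kaplan-Meier. Response comparisons used chi-square, with p<0.05 taken as significant.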

[5] = Toxicity and side effects according to CTCAE v5.0; format: in vivo, patients
In short: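 Patients were treated as inpatients with amino-acid renal protection and ondansetron premedication. Vital signs were recorded every 60 min for 5 h, and complaints were tracked for 24 h. Adverse events were graded by CTCAE v5.0 three months after each cycle. Haematological, renal and liver values before versus after the last cycle were compared by Wilcoxon rank sum test and reported as mean ± standard deviation, with p<0.05 taken as significant.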

[6] = Excretion from the kidneys after injection; format: in vivo; details: 24 h after injection, 9 patients, mean ± SD, relative to injected activity
In short: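 Patients received 100-120 kBq/kg of the test radioligand as a slow intravenous injection over 5 min, with arginine/lysine kidney protection. The amount excreted in urine was quantified against standard samples prepared at the time of injection. The excretion rate was expressed relative to injected activity and reported as mean ± standard deviation.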

[7] = In vitro stability of [^225Ac]Ac-DOTATATE in saline; format: physicochemical; details: 37 °C, up to 5 h, n=3, slight decrease in stability after 5 h
[8] = CTCAE v5.0, 8 patients analysed, n=1 (grade 2, after 3 cycles)

Substance | estimated median progression-free survival (PFS) [1] | time stable in vivo (urine and blood samples) ([2]; first 3 patients, blood 0-10 min, urine up to 3 h after injection) | time remained stable in urine ([2]; patient urine samples up to 3 h after injection) | disease control rate (NET) | mean parotid SUVmax after two cycles ([3]; n=6, baseline 2.98±0.96, p=0.73) | mean parotid SUVmax after the first cycle ([3]; n=9, baseline 2.98±0.96, p=0.93) | progressive disease ([4]; n=1) | partial response (PR) ([4]; n=4) | hematotoxicity rate [5, 8] | nephrotoxicity rate [5, 8] | grade 3-4 toxicities ([5]; CTCAE v5.0, mean activity 8.2±0.6 MBq per cycle, 1-3 cycles) | lymphocyte count ([5]; all patients, p<0.05) | acute side effects during the injection ([5]; nausea or vomiting, slow injection over 5 min, 100-120 kBq/kg) | xerostomia ([5]; patient complaints) | mean excretion rate from the kidneys [6] | RP-HPLC profile of saline incubation samples [7]
[^177Lu]Lu-DOTATATE | 40 months | – | – | – | – | – | – | – | – | – | – | – | – | – | – | –
[^225Ac]Ac-DOTATATE | – | ≥ 3 h | up to 3 h | 79.8% | 2.48±0.59 | 2.07±0.93 | 11% | 44.4% | 12.5% | 12.5% | No grade 3-4 toxicities | transient decrease | did not observe any acute side effects | did not complain of xerostomia | 56±9.7% | single radioactivity peak
